High-throughput results from PubChem.
HTRA1 inh = HTRA1 serine protease inhibitors, primary screen, biochemical, fluorescence polarization, HTS. AID 504803, 2011. inhibition, % at 5.96 µM. Q92743. hit rate 0.5% among 340,000. recombinant HTRA1, FP-rhodamine activity-based probe; in the data active = inhibition above about 36%
SIAE primary = human SIAE inhibitors, primary screen, biochemical, fluorescence polarization, FP-Rh probe, 1536-well HTS. hit rate 0.69% among 370,000. AID 1053197, 2014. Sialate O-acetylesterase (Homo sapiens), Q9HAT2. SIAE FP-Rh probe binding. inhibition, % at 9.66 µM;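 active = inhibition above a cutoff: mean of compounds within the control limits plus 3 SD of those, cut at about 17% in these data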
mABHD4 FP = ABHD4 inhibitors, primary screen, biochemical, fluorescence polarization, mouse. (Lyso)-N-acylphosphatidylethanolamine lipase (Mus musculus), Q8VD66. purified mABHD4, FP-Rh probe fluorescence polarization. inhibition, % at 8.92 µM. hit rate 0.54% among 370,000. AID 720543, 2013;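 active = inhibition exceeding the mean over every tested compound plus 3 SD, cut at about 30% in these data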
Target sequence (Q8VD66 whole entry, looked up): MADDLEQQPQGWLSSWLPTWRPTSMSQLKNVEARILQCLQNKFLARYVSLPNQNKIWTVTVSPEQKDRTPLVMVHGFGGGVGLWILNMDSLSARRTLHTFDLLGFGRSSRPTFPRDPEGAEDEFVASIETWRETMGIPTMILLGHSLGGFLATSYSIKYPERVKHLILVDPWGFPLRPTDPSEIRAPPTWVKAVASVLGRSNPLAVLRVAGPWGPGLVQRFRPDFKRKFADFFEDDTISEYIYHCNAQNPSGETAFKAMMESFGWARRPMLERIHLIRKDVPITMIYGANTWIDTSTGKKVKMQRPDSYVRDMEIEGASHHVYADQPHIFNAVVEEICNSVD
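Material: mouse ABHD4 enzyme, wild type; Benchmarks: S159A mutant high control, sample median low control; Buffer or medium: HEPES pH 7.0, NaCl, Pluronic buffer; Signal: fluorescence polarization; Read-out: percent inhibition of probe binding, normalized to plate controls; Timing: pre-incubation 45 min, probe exposure 60 min, at 25 °C; Dosing: 8.92 µM, single dose.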
TCR-CD3 inh = inhibitors of human TCR-CD3 interaction, primary screen, biochemical, fluorescence, TAMRA-labeled TCR probe. T-cell receptor (TCR). inhibition, % at 9.4 µM. hit rate 0.37% among 360,000; in the data active = inhibition above about 19%;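 also: recombinant mutant TCR 2C K166C tagged with TAMRA read by polarization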
PRMT1 FP inh = PRMT1 methyltransferase inhibitors, primary screen, biochemical, fluorescence polarization; AID 652257, 2013; recombinant PRMT1, activity-based probe fluorescence polarization; hit rate 1.3% among 370,000; Protein arginine N-methyltransferase 1 (Homo sapiens), Q99873; inhibition, % at 2.79 µM;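 active = inhibition above about 21% made by adding two undisclosed values, limit read from the data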
HTRA1 inh conf = HTRA1 protease inhibitors, retest, confirmation, biochemical, fluorescence polarization. shares compounds with HTRA1 inh. hit rate 66% among 1,600. recombinant HTRA1, FP-rhodamine activity-based probe. inhibition, % at 5.96 µM;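 active = mean inhibition over three repeats above a set limit taken from the earlier primary screen, cut at about 37% in these data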;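 also: inhibitors block probe binding so polarization drops and inhibition rises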
Numbers stand for hits; i = inactive; nt = no result shown. Hits are enriched below; roughly 2.5% of the tested compounds scored in any of these assays.

SMILES | HTRA1 inh | SIAE primary | mABHD4 FP | TCR-CD3 inh | PRMT1 FP inh | HTRA1 inh conf
O=C(O)CSc1ncccn1 | i | i | i | i | i | nt
COc1cc(C2Nc3cccc4cccc(c34)N2)ccc1OC(C)=O | i | nt | nt | nt | nt | nt
O=C(NN=C1CCN(Cc2ccccc2)CC1)c1cc(Br)ccc1O | 40 | i | i | i | i | i
Cc1ccc(-c2cc3ncc(C#N)c(N)n3n2)cc1 | i | i | i | i | i | nt
CCc1cc(=O)oc2cc(C)cc(OC(=O)c3ccco3)c12 | 48 | i | i | i | i | i
COC(=O)CCC(=O)OC1(C)C(=O)C2=CN(C3CC3)C(c3ccc(OC)cc3)=CC2=C(Br)C1=O (stereo not given) | i | i | i | i | i | nt
[O-][n+]1cccc2c(Br)cc(Br)c(O)c21 | 72 | i | i | i | i | 41
COc1ccc(C2NC(=S)NC3=C2CCCC3=C2SCCS2)cc1 (stereo not given) | i | i | i | i | i | nt
COc1cc(NCCCCCCN)c2ncccc2c1OC | 38 | i | 40 | i | i | 39
COc1ccc(CN2CCC(CNC(=O)NC3CCC(C)CC3)CC2)cc1 (stereo not given) | nt | i | i | nt | i | nt
Cc1ccc(C(c2cc(Cl)c3cccnc3c2O)N2CCN(C)CC2)cc1 (stereo not given) | 57 | nt | nt | nt | nt | 70
Cc1cccc(OCC(=O)NC(=S)N2CCCc3ccccc32)c1 | 48 | i | i | i | i | i
c1ccc(-c2sc3ccccc3c2-c2ccc(OCCN3CCCCC3)cc2)cc1 | i | i | i | i | i | nt
CN(Cc1ccccc1)C(=O)OCc1cn(Cc2cccc(C(F)(F)F)c2)nn1 | nt | i | i | nt | i | nt
NNC(=O)c1oc2nc(-c3ccccc3)cc(-c3ccccc3)c2c1N | 47 | i | i | i | i | i
Oc1c(C(c2ccc(Cl)cc2)N2CCCC2)cc(Cl)c2cccnc12 (stereo not given) | 41 | i | i | i | i | 60
COc1ccc2c(c1)NC(C)(C)C=C2C | 46 | i | i | i | i | i
Cc1cc(N/N=C/c2ccc(O)cc2O)nc(N2CCOCC2)n1 | i | i | i | i | i | nt
CCOCC(=O)N1CCN(c2ccccc2OC)CC1 | i | i | i | i | i | nt
CC1CCCCC1NC(=O)COC(=O)c1c2c(nc3ccccc13)/C(=C\c1ccco1)CC2 (stereo not given) | 57 | i | 33 | i | i | i
CCCC(=O)NC(c1ccccc1)c1ccc2cccnc2c1O (stereo not given) | 47 | i | i | i | i | 45
O=C(N/N=C/c1ccc(Sc2ccccn2)o1)c1cc2ccccc2cc1O | 60 | nt | nt | nt | nt | 49
Nc1ccc(N2CCCCC2)cc1N1CCCCC1 | 51 | i | i | i | i | 59
C/C(=N\NC(=O)COc1ccc(C)cc1C(C)C)c1ccc(-n2ccnc2)cc1 | i | i | i | i | i | nt
COC(=O)CCC(=O)OC1(C)C(=O)C2=CN(Cc3ccccc3)C(c3ccc(OC)cc3)=CC2=C(Br)C1=O (stereo not given) | 60 | i | i | i | i | 63
SMILES | HTRA1 inh | SIAE primary | mABHD4 FP | TCR-CD3 inh | PRMT1 FP inh | HTRA1 inh conf
COc1ccc(N(C(=O)c2ccco2)C(C(=O)NC2CCCC2)c2cc(OC)c(OC)c(OC)c2)cc1 (stereo not given) | i | i | i | i | i | nt
O=S(=O)(Nc1ccc2c(c1)OCO2)c1ccc(Cl)cc1F | i | i | i | i | i | nt
CCn1c(C)nc2cc(C(=O)N/N=C/c3cccc(OC)c3O)ccc21 | i | i | i | i | i | nt
FC(F)(F)c1cnc(NNC(=S)Nc2cccnc2)c(Cl)c1 | i | i | i | i | i | nt
O=C(CCNS(=O)(=O)c1ccccc1)NCCCSc1ccccc1 | i | i | i | i | i | nt
CC1=CC(=O)c2ccccc2C1=O | i | i | i | i | i | nt
Cc1ccc(Nc2c(-c3ccccn3)nc3ccc(C)cn23)cc1 | 55 | i | i | i | i | 58
COc1ccc(-c2cc(=O)c3c(O)cc(O)cc3o2)cc1 | i | i | i | i | i | nt
Cc1nn(-c2ccccc2)c(Cl)c1C1C(C#N)=C(N)Oc2c1c(C)nn2-c1ccccc1 (stereo not given) | i | i | i | i | i | nt
COc1ccc([N+](=O)[O-])cc1NC(=O)C(C)OC(=O)CC1CCCC1 (stereo not given) | i | i | i | i | i | nt
COc1ccccc1N1C(=O)c2cccc3c(C(=O)O)ccc(c23)C1=O | i | i | i | i | i | nt
COc1ccc(C(=O)NNC(=O)c2ccc3ccccc3c2)cc1 | i | i | i | i | i | nt
C=CC#CC[N+]1(CC#Cc2ccccc2)CCOCC1 | 57 | i | i | i | i | 65
Oc1ccc2ccccc2c1/C=N/Nc1nnc(-c2ncc[nH]2)c2ccccc12 | 38 | i | i | i | i | 100
O=c1cc(-c2ccc(O)cc2)oc2c(-c3c(O)cc(O)c4c(=O)cc(-c5ccc(O)cc5)oc34)c(O)cc(O)c12 | 53 | i | i | i | i | 50
CC(C)c1ccc(NC(=O)Nc2cc3sccc3n2C)cc1 | 47 | i | i | i | i | i
CN1c2ccccc2N(C)C1(C)c1cccc2ccccc12 | 47 | i | i | i | i | i
CN1C(=O)CC(Nc2cccc3cccc(N)c23)C1=O (stereo not given) | 39 | nt | nt | nt | nt | i
C(=N\Nc1nc2ccccc2[nH]1)/c1cccc2cccnc12 | 49 | i | i | i | i | 54
CSCC[C@H](NC(=O)c1ccc2c(c1)OCO2)c1nnc2ccccn12 | i | i | i | i | i | nt
COc1cccc2c(=O)c3c([nH]c12)OC(C)(C)C3 | i | i | i | i | i | nt
